Measured values reported in ChEMBL document CHEMBL2380224, “Fragment-based ligand design of novel potent inhibitors of tankyrases” (J Med Chem, 2013).
Values after ≈ are worked out from the molar mass of the structure shown.

Experiments:
[1] = target: Protein mono-ADP-ribosyltransferase PARP6 (Homo sapiens, UniProt Q2NL67); test: Inhibition of PARP6 (unknown origin)
[2] = target: T1, Poly [ADP-ribose] polymerase tankyrase-2 (Homo sapiens, UniProt Q9H2K2); test: Inhibition of auto-PARsylation of GST-tagged TNKS2 PARP domain (947 to 1162) (unknown origin) expressed in Escherichia coli BL21(DE3) after 2 hrs by LC/MS analysis
T1 sequence (Q9H2K2 whole entry): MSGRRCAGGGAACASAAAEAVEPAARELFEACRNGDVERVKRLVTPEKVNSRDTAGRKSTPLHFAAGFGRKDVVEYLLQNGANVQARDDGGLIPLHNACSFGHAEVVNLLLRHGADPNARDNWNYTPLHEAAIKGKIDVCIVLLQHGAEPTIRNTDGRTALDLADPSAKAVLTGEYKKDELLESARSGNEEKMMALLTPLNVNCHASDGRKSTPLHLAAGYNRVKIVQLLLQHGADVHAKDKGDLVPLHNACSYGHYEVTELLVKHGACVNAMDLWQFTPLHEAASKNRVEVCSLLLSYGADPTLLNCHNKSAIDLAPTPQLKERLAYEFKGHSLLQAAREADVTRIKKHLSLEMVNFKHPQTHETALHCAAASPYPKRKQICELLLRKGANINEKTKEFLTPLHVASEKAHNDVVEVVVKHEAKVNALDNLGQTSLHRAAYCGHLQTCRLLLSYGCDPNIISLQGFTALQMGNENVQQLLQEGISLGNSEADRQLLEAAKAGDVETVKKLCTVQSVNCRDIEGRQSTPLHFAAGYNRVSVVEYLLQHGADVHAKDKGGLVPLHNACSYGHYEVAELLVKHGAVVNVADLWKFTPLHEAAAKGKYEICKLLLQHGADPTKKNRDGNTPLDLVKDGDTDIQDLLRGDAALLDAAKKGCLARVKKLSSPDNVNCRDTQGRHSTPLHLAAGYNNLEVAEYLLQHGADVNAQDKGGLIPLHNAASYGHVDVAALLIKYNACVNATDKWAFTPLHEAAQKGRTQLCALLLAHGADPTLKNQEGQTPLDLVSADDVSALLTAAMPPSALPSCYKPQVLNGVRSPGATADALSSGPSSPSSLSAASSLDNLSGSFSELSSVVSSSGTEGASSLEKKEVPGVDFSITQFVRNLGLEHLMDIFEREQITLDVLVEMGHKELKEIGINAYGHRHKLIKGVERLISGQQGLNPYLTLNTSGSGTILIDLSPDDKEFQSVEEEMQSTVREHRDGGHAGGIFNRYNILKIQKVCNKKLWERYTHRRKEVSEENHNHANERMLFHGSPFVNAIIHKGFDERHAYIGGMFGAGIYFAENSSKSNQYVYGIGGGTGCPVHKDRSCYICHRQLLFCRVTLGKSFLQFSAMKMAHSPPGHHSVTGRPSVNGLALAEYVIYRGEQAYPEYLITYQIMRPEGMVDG

[3] = target: T2, Poly [ADP-ribose] polymerase tankyrase-2 (Homo sapiens) (UniProt Q9H2K2); test: Binding affinity to TNKS2 PARP domain (947 to 1162) (unknown origin) expressed in Escherichia coli BL21(DE3) assessed as thermal stabilization at 125 uM by differential scanning flourimetric analysis
T2 sequence (whole entry): T1 sequence (Q9H2K2 whole entry)
Method in brief: (§1)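 DSF dose−response. TNKS2 at 0.2 mg/mL with SYPRO Orange (5×). Compounds were serially diluted in 100% DMSO at 50× the assay concentration. Chymotrypsin (1/100 TNKS2 mass equivalents) was added to the protein–dye mix just before the run. Scanned 25−80 °C at about 2 °C/min, ex 490/em 575 nm, and Tm shift was taken against the DMSO control.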

[4] = target: T1, Poly [ADP-ribose] polymerase tankyrase-2; test: Binding affinity to 6His-tagged TNKS2 PARP domain (947 to 1162) (unknown origin) expressed in Escherichia coli BL21(DE3) by surface plasmon resonance analysis
Method in brief: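 SPR on a Biacore instrument. Running buffer: 20 mM PBS pH 7.4, 0.05% Tween20, 2% DMSO. His-tagged TNKS2 (20 μg/mL in 20 mM PBS pH 7.4) was capture-coupled at 10 μL/min onto a Ni²⁺/NHS doubly preactivated NTA chip, to a target of 5000 RU.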

[5] = Thermodynamic solubility of the compound in pION buffer at 500 uM after 18 hrs at pH 4.0 by UV-spectrophotometric analysis; assay type: physicochemical; conditions: read-out: Therm_solubility
Method in brief: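 A 50 mM DMSO stock was diluted into pH 4.0 pION buffer (final 500 μM test compound) and incubated sealed for 18 h. Samples were vacuum filtered, discarding the first filtrate used to wet the filter. Filtrate was mixed 1:1 with 1-propanol for UV read-out.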

[6] = target: T2, Poly [ADP-ribose] polymerase tankyrase-2 (Homo sapiens); test: Binding affinity to TNKS2 PARP domain (947 to 1162) (unknown origin) expressed in Escherichia coli BL21(DE3) assessed as thermal stabilization at 1 mM by differential scanning flourimetric analysis
Method in brief: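 Fragment screen by DSF. TNKS2 at 0.2 mg/mL with SYPRO Orange (5×). Compound added from 50 mM DMSO stocks, giving final 1 mM and 2% DMSO; DMSO controls on each plate. Scanned 25−80 °C at about 2 °C/min, fluorescence ex 490/em 575 nm. Curves inspected visually; Tm fitted to sigmoidal transitions.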

[7] = target: T2, Poly [ADP-ribose] polymerase tankyrase-2 (Homo sapiens); test: Binding affinity to TNKS2 PARP domain (947 to 1162) (unknown origin) expressed in Escherichia coli BL21(DE3) assessed as thermal stabilization by differential scanning flourimetric analysis; method in brief: as §1
[8] = target: T3, Protein mono-ADP-ribosyltransferase TIPARP (Homo sapiens) (UniProt Q7Z3E1); test: Inhibition of PARP7 (unknown origin) at 10 uM relative to control
T3 sequence (whole entry): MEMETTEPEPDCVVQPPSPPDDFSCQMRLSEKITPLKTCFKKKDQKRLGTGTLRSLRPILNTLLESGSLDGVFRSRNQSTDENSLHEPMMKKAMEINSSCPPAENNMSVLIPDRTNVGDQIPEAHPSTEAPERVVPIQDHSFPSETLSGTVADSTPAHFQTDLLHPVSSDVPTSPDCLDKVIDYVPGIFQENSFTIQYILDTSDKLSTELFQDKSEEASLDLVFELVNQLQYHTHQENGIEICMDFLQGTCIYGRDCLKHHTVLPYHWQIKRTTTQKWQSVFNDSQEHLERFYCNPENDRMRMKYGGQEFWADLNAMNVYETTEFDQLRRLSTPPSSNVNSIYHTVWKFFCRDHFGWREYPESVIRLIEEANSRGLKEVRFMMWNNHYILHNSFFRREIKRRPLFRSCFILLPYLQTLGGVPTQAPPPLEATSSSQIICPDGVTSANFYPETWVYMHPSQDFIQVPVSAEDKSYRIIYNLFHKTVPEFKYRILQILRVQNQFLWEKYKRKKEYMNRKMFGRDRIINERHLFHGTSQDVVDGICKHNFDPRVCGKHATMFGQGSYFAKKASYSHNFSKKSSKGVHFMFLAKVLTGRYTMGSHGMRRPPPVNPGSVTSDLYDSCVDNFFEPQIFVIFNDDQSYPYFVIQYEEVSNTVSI

[9] = target: T4, Protein mono-ADP-ribosyltransferase PARP11 (Homo sapiens) (UniProt Q9NR21); test: Inhibition of PARP11 (unknown origin) at 10 uM relative to control
T4 sequence (whole entry): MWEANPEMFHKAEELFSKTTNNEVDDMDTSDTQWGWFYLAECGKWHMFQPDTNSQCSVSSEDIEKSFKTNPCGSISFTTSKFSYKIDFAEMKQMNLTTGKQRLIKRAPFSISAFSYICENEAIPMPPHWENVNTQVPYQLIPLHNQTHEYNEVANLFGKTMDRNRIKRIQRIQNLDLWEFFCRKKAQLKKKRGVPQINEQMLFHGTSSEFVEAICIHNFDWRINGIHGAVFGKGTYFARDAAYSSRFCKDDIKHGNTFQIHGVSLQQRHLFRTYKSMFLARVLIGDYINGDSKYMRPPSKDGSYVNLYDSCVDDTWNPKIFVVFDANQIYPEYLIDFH

Sequence of Protein mono-ADP-ribosyltransferase PARP6 (Q2NL67 whole entry, the tested form may be a part): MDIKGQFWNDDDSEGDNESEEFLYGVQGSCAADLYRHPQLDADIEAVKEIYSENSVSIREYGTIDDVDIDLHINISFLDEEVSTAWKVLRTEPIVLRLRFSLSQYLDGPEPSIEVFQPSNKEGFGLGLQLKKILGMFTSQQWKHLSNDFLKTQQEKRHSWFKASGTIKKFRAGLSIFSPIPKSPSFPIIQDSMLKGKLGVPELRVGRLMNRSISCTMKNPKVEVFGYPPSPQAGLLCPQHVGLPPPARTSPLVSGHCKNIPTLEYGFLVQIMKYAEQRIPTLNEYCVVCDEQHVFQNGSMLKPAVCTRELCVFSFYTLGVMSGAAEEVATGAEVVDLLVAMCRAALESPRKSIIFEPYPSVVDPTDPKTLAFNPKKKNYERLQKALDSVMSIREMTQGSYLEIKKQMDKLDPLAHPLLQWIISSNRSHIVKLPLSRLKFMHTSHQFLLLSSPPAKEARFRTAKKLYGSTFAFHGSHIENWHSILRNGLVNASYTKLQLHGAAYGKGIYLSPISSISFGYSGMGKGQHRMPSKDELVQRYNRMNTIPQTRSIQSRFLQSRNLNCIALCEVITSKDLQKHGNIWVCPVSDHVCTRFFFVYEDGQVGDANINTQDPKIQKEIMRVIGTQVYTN

SMILES | IC50 [2] | ΔTm [3] | Kd [4] | also measured
Oc1nc(-c2ccc(C(F)(F)F)cc2)nc2c1CSCC2 | – | – | – | IC50 [1]: > 10 µM
Cc1cc(=O)[nH]c2ccc(-c3ccccc3)cc12 | > 20 µM | 0.6 °C | – | –
Cc1cc(=O)[nH]c2cc(-c3ccc(N)cc3Cl)ccc12 | 0.039 µM | 9.4 °C | 0.039 µM | –
Cc1cc(=O)[nH]c2cc(-c3ccccc3Cl)ccc12 | 0.009 µM | 6.3 °C | 0.057 µM | solubility thermodynamic at 18 h, 500 µM [5]: < 0.1 µg/mL
COc1ccccc1-c1ccc2c(C)cc(=O)[nH]c2c1 | 1.37 µM | 1.5 °C | – | –
Cc1cc(=O)[nH]c2ccccc12 | 12 µM | – | – | ΔTm [6]: 1.1 °C
Cc1cc(=O)[nH]c2cc(-c3ccc(C(=O)O)cc3Cl)ccc12 | 0.021 µM | 7.4 °C | – | solubility thermodynamic at 18 h, 500 µM [5]: 4.3 µg/mL (≈ 13.7 µM)
O=c1[nH]nc(Cl)c2ccccc12 | – | – | – | Activity [7]: Dose-dependent effect; ΔTm [6]: 1.3 °C
Cc1cc(=O)[nH]c2cc(-c3ccc(C(=O)NCCN4CCOCC4)cc3Cl)ccc12 | 0.022 µM | 9.9 °C | 0.018 µM | solubility thermodynamic at 18 h, 500 µM [5]: 42.6 µg/mL (≈ 100 µM)
Cc1cc(=O)[nH]c2cc(-c3ccccc3)ccc12 | 0.18 µM | 3.2 °C | 0.9 µM | solubility thermodynamic at 18 h, 500 µM [5]: 0.65 µg/mL (≈ 2.76 µM)
O=C(c1cc(Cc2n[nH]c(=O)c3ccccc23)ccc1F)N1CCN(C(=O)C2CC2)CC1 | – | – | – | inhibition [8]: 84%; inhibition [9]: 72%
Oc1ccc2ccccc2n1 | > 20 µM | – | – | –
COCCNC(=O)c1ccc(-c2ccc3c(C)cc(=O)[nH]c3c2)c(Cl)c1 | 0.009 µM | 10.1 °C | 0.016 µM | –
Cc1cc(=O)[nH]c2cc(-c3ccc(F)cc3)ccc12 | 0.31 µM | 3.1 °C | – | –
Cc1cc(=O)[nH]c2cc(-c3cccc(F)c3)ccc12 | 0.15 µM | 4.4 °C | – | –
